According to ChEMBL document CHEMBL5058577, “EUbOPEN Chemogenomics Library 2 (Multiplex)” (2022):

System: U2OS
Test: Multiplex assay against U2OS
Assay type: toxicity, cell-based
Details: human
Method in brief: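 Per cents of healthy-nucleus cells form the tubulin, mitochondrial-mass and membrane-permeability phenotype values. Live cells were stained at seeding with Hoechst33342, BioTracker Green Microtubule Cytoskeleton Dye, MitoTracker Red and Annexin V Alexa Fluor 680. After compound addition they were imaged on a CQ1 microscope at 37°C and 5% CO2, and CellPathfinder machine-learning gating split them into Hoechst high-intensity objects or normal cells, normal cells into healthy, pyknosed or fragmented nuclei, and pyknosed cells into mitotic or apoptotic.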

[1] = 12 h, 1 µM, compound concentration 1 uM, replicate 1
[2] = 12 h, 1 µM, compound concentration 1 uM, replicate 2
[3] = 12 h, 10 µM, compound concentration 10 uM, replicate 1
[4] = 12 h, 10 µM, compound concentration 10 uM, replicate 2
[5] = 24 h, 1 µM, compound concentration 1 uM, replicate 1
[6] = 24 h, 1 µM, compound concentration 1 uM, replicate 2
[7] = 24 h, 10 µM, compound concentration 10 uM, replicate 1
[8] = 24 h, 10 µM, compound concentration 10 uM, replicate 2
[9] = 48 h, 1 µM, compound concentration 1 uM, replicate 1
[10] = 48 h, 1 µM, compound concentration 1 uM, replicate 2
[11] = 48 h, 10 µM, compound concentration 10 uM, replicate 1
[12] = 48 h, 10 µM, compound concentration 10 uM, replicate 2

O=C(O)c1cc2ccccc2c(Cc2c(O)c(C(=O)O)cc3ccccc23)c1O [PAMOIC ACID]
Population Apoptotic (%) [1]: 85% | Population Fragmented Nuclei (%) [1]: 23% | Population Healthy Nuclei (%) [1]: 68% | Population Hoechst High Intensity Objects (%) [1]: 1% | Population Membrane Permeable-Phenotype (%) [1]: 2% | Population Mitochondria Different-Phenotype (%) [1]: 0% | Population Mitotic Cells (%) [1]: 15% | Population Normal (%) [1]: 98% | Population Pyknosed Nuclei (%) [1]: 8% | Population Tubulin-Different-Phenotype (%) [1]: 0% | Total Cell Count [1]: 246 | Population Apoptotic (%) [2]: 50% | Population Fragmented Nuclei (%) [2]: 15% | Population Healthy Nuclei (%) [2]: 73% | Population Hoechst High Intensity Objects (%) [2]: 0% | Population Membrane Permeable-Phenotype (%) [2]: 12% | Population Mitochondria Different-Phenotype (%) [2]: 6% | Population Mitotic Cells (%) [2]: 50% | Population Normal (%) [2]: 100% | Population Pyknosed Nuclei (%) [2]: 11% | Population Tubulin-Different-Phenotype (%) [2]: 13% | Total Cell Count [2]: 109 | Population Apoptotic (%) [3]: 75% | Population Fragmented Nuclei (%) [3]: 19% | Population Healthy Nuclei (%) [3]: 75% | Population Hoechst High Intensity Objects (%) [3]: 2% | Population Membrane Permeable-Phenotype (%) [3]: 6% | Population Mitochondria Different-Phenotype (%) [3]: 1% | Population Mitotic Cells (%) [3]: 25% | Population Normal (%) [3]: 97% | Population Pyknosed Nuclei (%) [3]: 4% | Population Tubulin-Different-Phenotype (%) [3]: 4% | Total Cell Count [3]: 259 | Population Apoptotic (%) [4]: 87% | Population Hoechst High Intensity Objects (%) [4]: 0% | Population Membrane Permeable-Phenotype (%) [4]: 5% | Population Mitochondria Different-Phenotype (%) [4]: 3% | Population Mitotic Cells (%) [4]: 12% | Population Normal (%) [4]: 100% | Population Pyknosed Nuclei (%) [4]: 5% | Population Tubulin-Different-Phenotype (%) [4]: 2% | Total Cell Count [4]: 140 | Population Apoptotic (%) [5]: 92% | Population Fragmented Nuclei (%) [5]: 18% | Population Healthy Nuclei (%) [5]: 72% | Population Hoechst High Intensity Objects (%) [5]: 1% | Population Membrane Permeable-Phenotype (%) [5]: 2% | Population Mitochondria Different-Phenotype (%) [5]: 0% | Population Mitotic Cells (%) [5]: 8% | Population Normal (%) [5]: 98% | Population Pyknosed Nuclei (%) [5]: 8% | Population Tubulin-Different-Phenotype (%) [5]: 1% | Total Cell Count [5]: 288 | Population Apoptotic (%) [6]: 76% | Population Fragmented Nuclei (%) [6]: 20% | Population Healthy Nuclei (%) [6]: 70% | Population Hoechst High Intensity Objects (%) [6]: 0% | Population Membrane Permeable-Phenotype (%) [6]: 11% | Population Mitochondria Different-Phenotype (%) [6]: 2% | Population Mitotic Cells (%) [6]: 23% | Population Normal (%) [6]: 99% | Population Pyknosed Nuclei (%) [6]: 9% | Population Tubulin-Different-Phenotype (%) [6]: 7% | Total Cell Count [6]: 139 | Population Apoptotic (%) [7]: 82% | Population Fragmented Nuclei (%) [7]: 17% | Population Healthy Nuclei (%) [7]: 76% | Population Hoechst High Intensity Objects (%) [7]: 3% | Population Membrane Permeable-Phenotype (%) [7]: 5% | Population Mitochondria Different-Phenotype (%) [7]: 2% | Population Mitotic Cells (%) [7]: 17% | Population Normal (%) [7]: 96% | Population Pyknosed Nuclei (%) [7]: 5% | Population Tubulin-Different-Phenotype (%) [7]: 3% | Total Cell Count [7]: 314 | Population Apoptotic (%) [8]: 90% | Population Fragmented Nuclei (%) [8]: 13% | Population Healthy Nuclei (%) [8]: 79% | Population Hoechst High Intensity Objects (%) [8]: 1% | Population Membrane Permeable-Phenotype (%) [8]: 7% | Population Mitochondria Different-Phenotype (%) [8]: 3% | Population Mitotic Cells (%) [8]: 9% | Population Normal (%) [8]: 98% | Population Pyknosed Nuclei (%) [8]: 6% | Population Tubulin-Different-Phenotype (%) [8]: 7% | Total Cell Count [8]: 163 | Population Apoptotic (%) [9]: 83% | Population Fragmented Nuclei (%) [9]: 16% | Population Healthy Nuclei (%) [9]: 74% | Population Hoechst High Intensity Objects (%) [9]: 1% | Population Membrane Permeable-Phenotype (%) [9]: 2% | Population Mitochondria Different-Phenotype (%) [9]: 1% | Population Mitotic Cells (%) [9]: 16% | Population Normal (%) [9]: 98% | Population Pyknosed Nuclei (%) [9]: 9% | Population Tubulin-Different-Phenotype (%) [9]: 2% | Total Cell Count [9]: 469 | Population Apoptotic (%) [10]: 90% | Population Fragmented Nuclei (%) [10]: 11% | Population Healthy Nuclei (%) [10]: 76% | Population Hoechst High Intensity Objects (%) [10]: 2% | Population Membrane Permeable-Phenotype (%) [10]: 9% | Population Mitochondria Different-Phenotype (%) [10]: 3% | Population Mitotic Cells (%) [10]: 10% | Population Normal (%) [10]: 97% | Population Pyknosed Nuclei (%) [10]: 11% | Population Tubulin-Different-Phenotype (%) [10]: 5% | Total Cell Count [10]: 177 | Population Apoptotic (%) [11]: 96% | Population Fragmented Nuclei (%) [11]: 15% | Population Healthy Nuclei (%) [11]: 77% | Population Hoechst High Intensity Objects (%) [11]: 3% | Population Membrane Permeable-Phenotype (%) [11]: 5% | Population Mitochondria Different-Phenotype (%) [11]: 1% | Population Mitotic Cells (%) [11]: 3% | Population Normal (%) [11]: 96% | Population Pyknosed Nuclei (%) [11]: 6% | Population Tubulin-Different-Phenotype (%) [11]: 4% | Total Cell Count [11]: 455 | Population Apoptotic (%) [12]: 89% | Population Fragmented Nuclei (%) [12]: 20% | Population Healthy Nuclei (%) [12]: 66% | Population Hoechst High Intensity Objects (%) [12]: 0% | Population Membrane Permeable-Phenotype (%) [12]: 6% | Population Mitochondria Different-Phenotype (%) [12]: 2% | Population Mitotic Cells (%) [12]: 10% | Population Normal (%) [12]: 99% | Population Pyknosed Nuclei (%) [12]: 13% | Population Tubulin-Different-Phenotype (%) [12]: 2% | Total Cell Count [12]: 218
